According to ChEMBL document CHEMBL4038325, “Opioid Receptor Modulators with a Cinnamyl Group” (J Med Chem, 2017):
Activity calls are given as the source filed them. No cut-off for these calls is given here.

How the values were obtained:
[1] = target: T1, Mu-type opioid receptor (Homo sapiens, UniProt P35372); conditions: HEK-293T, at 10 µM
[2] = target: T1, Mu-type opioid receptor; assay: Agonist activity at recombinant human MOR expressed in HEK293T cells assessed as inhibition of forskolin-stimulated cAMP level at 10 uM preincubated for 15 to 20 mins followed by forskolin addition by GloSensor assay relative to control; assay type: functional, cell-based; conditions: HEK-293T
Outline: (§1)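 HEK293T transiently co-transfected (calcium phosphate) with DOR or MOR plus pGloSensor-22F. Cells were loaded with luciferin in HBSS/20 mM HEPES pH 7.4 for 90 min, then given compound in triplicate for 15-20 min at 37°C. Forskolin added (final 10 µM); luminescence read. cAMP signal normalized to forskolin-alone control.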

[3] = target: T2, Kappa-type opioid receptor (Homo sapiens, UniProt P41145); conditions: HEK-293T, at 10 µM
[4] = target: T2, Kappa-type opioid receptor; assay: Agonist activity at recombinant human KOR expressed in HEK293T cells assessed as inhibition of forskolin-stimulated cAMP level preincubated for 15 to 20 mins followed by forskolin addition by GloSensor assay; assay type: functional, cell-based; conditions: for inhibition: HEK-293T
Outline: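 HEK293T transiently transfected with hKOR plus GloSensor-22F plasmid. Compounds (10 µM to 10 pM, triplicate) added for 15-20 min at 37°C, then forskolin added (final 10 µM). Luminescence of live cells normalized to % forskolin-alone control. IC50 from non-linear regression; two independent experiments.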

[5] = target: Delta-type opioid receptor (Homo sapiens) (UniProt P41143); assay: Antagonist activity at recombinant human DOR expressed in HEK293T cells assessed as reduction in DADLE-induced inhibition of forskolin-stimulated cAMP level at 10 uM preincubated for 15 to 20 mins followed by DADLE and forskolin addition by GloSensor assay relative to control; assay type: functional, cell-based; conditions: HEK-293T
Outline: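 HEK293T transiently expressing DOR plus GloSensor-22F were given compound in triplicate for 15-20 min at 37°C. DADLE (1 µM) was then added, followed by forskolin (10 µM); luminescence read. Signal normalized to % control (agonist + forskolin).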

[6] = target: Histamine H1 receptor (Homo sapiens) (UniProt P35367); assay: Agonist activity at histamine H1 receptor (unknown origin) at 10 uM
Outline: (§2)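 Primary screen, agonist and antagonist modes, each receptor tested separately. Compounds at 10 µM in triplicate; response taken as % inhibition or stimulation relative to control. Compounds giving at least 50% effect were then run over 10 µM to 10 pM to obtain EC50/IC50.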

[7] = target: Histamine H1 receptor (Homo sapiens) (UniProt P35367); assay: Antagonist activity at histamine H1 receptor (unknown origin) at 10 uM
Outline: as §2

[8] = target: Delta-type opioid receptor (Homo sapiens) (UniProt P41143); assay: Agonist activity at recombinant human DOR expressed in HEK293T cells assessed as inhibition of forskolin-stimulated cAMP level at 10 uM preincubated for 15 to 20 mins followed by forskolin addition by GloSensor assay relative to control; assay type: functional, cell-based; conditions: HEK-293T
Outline: as §1

[9] = target: T3, D(2) dopamine receptor (Homo sapiens, UniProt P14416); assay: Antagonist activity at dopamine D2 receptor (unknown origin) at 10 uM
Outline: as §2

[10] = target: T3, D(2) dopamine receptor; assay: Agonist activity at dopamine D2 receptor (unknown origin) at 10 uM
Outline: as §2

[11] = target: T2, Kappa-type opioid receptor; conditions: HEK-293T, at 10 µM; remark: listed apart in the source
[12] = target: T1, Mu-type opioid receptor; assay type: functional, cell-based, HEK-293T
[13] = system: Mus musculus; assay: Analgesic activity in C57BL/6J mouse assessed as tail withdrawal latency at 10 mg/kg measured after 30 mins in presence of KOR antagonist norBNI by tail flick test; assay type: functional, organism-based
Outline: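 Male C57BL/6J mice (5-6/group) received norBNI 10 mg/kg i.p. 30 min before test compound at 10 mg/kg i.p. Tail withdrawal latency in 52 ± 0.5°C water was measured at the 30 min time point, three readings, by a blinded observer.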

[14] = system: Mus musculus; assay: Analgesic activity in C57BL/6J mouse assessed as tail withdrawal latency at 10 mg/kg by tail flick test; assay type: functional, organism-based
Outline: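 Male C57BL/6J mice, 6-8 weeks, 22-25 g; 5-6 per group. Dosed 10 mg/kg i.p. Distal third of tail immersed in 52 ± 0.5°C water; latency recorded three times per time point by a blinded observer. Latency expressed as % of baseline taken 15 min before dosing, followed over time; area under curve also calculated.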

Chain of Histamine H1 receptor (Homo sapiens) (P35367 whole entry): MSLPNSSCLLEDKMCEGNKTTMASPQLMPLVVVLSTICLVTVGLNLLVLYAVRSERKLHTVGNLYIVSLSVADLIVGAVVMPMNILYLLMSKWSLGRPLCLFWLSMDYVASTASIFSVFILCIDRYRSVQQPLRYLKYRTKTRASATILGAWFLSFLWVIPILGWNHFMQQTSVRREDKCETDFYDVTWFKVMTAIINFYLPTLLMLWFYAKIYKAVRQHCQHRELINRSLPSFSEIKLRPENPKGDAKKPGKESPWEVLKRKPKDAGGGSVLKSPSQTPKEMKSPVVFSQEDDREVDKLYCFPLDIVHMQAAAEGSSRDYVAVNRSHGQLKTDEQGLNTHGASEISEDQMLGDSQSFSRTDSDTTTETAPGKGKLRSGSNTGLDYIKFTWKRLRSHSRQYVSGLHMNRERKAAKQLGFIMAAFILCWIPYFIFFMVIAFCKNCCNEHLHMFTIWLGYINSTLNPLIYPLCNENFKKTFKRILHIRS
T3 sequence (P14416 whole entry): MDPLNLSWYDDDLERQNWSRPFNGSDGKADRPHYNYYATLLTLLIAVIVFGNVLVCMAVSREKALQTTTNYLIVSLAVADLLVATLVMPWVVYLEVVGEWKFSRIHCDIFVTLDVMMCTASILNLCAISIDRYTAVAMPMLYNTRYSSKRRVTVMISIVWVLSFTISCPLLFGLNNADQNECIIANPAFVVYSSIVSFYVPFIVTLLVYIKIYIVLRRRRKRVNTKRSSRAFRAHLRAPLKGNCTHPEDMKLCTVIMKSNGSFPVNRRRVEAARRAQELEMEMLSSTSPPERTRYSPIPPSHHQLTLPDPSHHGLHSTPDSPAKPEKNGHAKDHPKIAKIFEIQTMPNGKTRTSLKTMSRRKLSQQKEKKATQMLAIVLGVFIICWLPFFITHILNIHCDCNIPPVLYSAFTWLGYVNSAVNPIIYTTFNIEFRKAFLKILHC
T1 sequence (P35372 whole entry): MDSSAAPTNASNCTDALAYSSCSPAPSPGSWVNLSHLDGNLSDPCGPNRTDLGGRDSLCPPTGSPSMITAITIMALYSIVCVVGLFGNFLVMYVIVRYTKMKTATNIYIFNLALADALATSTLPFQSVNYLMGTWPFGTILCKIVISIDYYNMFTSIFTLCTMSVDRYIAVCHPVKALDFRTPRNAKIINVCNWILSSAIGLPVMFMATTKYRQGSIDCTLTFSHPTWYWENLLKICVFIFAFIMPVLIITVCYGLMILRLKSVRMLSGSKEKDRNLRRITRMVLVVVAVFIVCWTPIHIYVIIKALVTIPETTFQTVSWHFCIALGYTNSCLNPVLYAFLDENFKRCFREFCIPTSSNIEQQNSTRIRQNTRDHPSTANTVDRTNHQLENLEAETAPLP
T2 sequence (P41145 whole entry): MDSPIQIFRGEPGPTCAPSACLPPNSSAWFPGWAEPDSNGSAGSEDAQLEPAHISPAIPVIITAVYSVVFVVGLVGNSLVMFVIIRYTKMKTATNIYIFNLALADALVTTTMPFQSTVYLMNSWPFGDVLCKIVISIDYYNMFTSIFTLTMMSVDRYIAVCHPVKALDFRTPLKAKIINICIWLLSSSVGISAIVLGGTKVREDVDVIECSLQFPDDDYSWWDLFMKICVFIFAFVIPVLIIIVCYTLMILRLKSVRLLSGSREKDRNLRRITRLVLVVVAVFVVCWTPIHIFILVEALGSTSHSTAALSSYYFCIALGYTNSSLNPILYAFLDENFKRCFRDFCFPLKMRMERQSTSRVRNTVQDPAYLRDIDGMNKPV
Chain of Delta-type opioid receptor (Homo sapiens) (P41143 whole entry): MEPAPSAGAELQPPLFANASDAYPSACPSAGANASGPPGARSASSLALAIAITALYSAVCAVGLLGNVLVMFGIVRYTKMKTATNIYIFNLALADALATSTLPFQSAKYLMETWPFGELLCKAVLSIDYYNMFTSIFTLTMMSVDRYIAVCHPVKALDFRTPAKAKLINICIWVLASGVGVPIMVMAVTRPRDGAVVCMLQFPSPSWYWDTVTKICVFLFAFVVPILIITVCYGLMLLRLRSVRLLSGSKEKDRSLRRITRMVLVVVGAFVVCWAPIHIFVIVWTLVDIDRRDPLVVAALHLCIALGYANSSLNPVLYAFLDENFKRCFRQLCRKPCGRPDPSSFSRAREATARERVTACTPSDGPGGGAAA

| SMILES | inhibition [1] | inhibition [2] | inhibition [3] | inhibition [4] | inhibition [5] | inhibition [8] | inhibition [11] | also measured |
| --- | --- | --- | --- | --- | --- | --- | --- | --- |
| CCC(C)C(NC(=O)/C(=C/c1ccccc1)CN1CCN(c2ccc(O)cc2)CC1)C(=O)O (stereo not given) | inactive | inactive | inactive | inactive |  |  |  |  |
| COc1ccc(N2CCN(C/C(=C\c3ccccc3)C(=O)NCC(=O)O)CC2)cc1 | inactive | inactive | inactive | inactive |  |  |  |  |
| CCOC(=O)C(NC(=O)/C(=C/c1ccccc1)CN1CCN(c2nsc3ccccc23)CC1)C(C)C (stereo not given) | inactive | inactive |  |  | inactive | inactive |  | Activity [6]: inactive; inhibition [7]: inactive; inhibition (INH) [9]: Not Active; IC50 ([4]; read-out: IC50): 1800 nM; IC50 ([4]; read-out: pIC50 (converted)): 1910 to 1980 nM; Activity [10]: Not Active |
| CC(C)[C@H](NC(=O)/C(=C/c1ccccc1)CN1CCN(c2ccc(O)cc2)CC1)C(=O)O | inactive | inactive | inactive | inactive |  |  |  |  |
| COc1ccccc1N1CCN(CC(Cc2ccccc2)C(=O)NCC(=O)O)CC1 (stereo not given) | inactive | inactive | inactive |  |  |  | inactive |  |
| O=C(O)CNC(=O)C(Cc1ccccc1)CN1CCN(c2ccccc2)CC1 (stereo not given) | inactive | inactive | inactive |  |  |  | inactive |  |
| O=C(O)CNC(=O)/C(=C/c1ccccc1)CN1CCN(c2cccc(O)c2)CC1 |  |  | inactive |  |  |  |  |  |
| COc1ccccc1N1CCN(CCC(C(=O)N(C)C)(c2ccccc2)c2ccccc2)CC1 |  | Active |  |  |  |  |  |  |
| CCCC(NC(=O)/C(=C/c1ccccc1)CN1CCN(c2ccc(O)cc2)CC1)C(=O)O (stereo not given) | inactive | inactive | inactive | inactive |  |  |  |  |
| CC(C)[C@H](NC(=O)/C(=C/c1ccccc1)CN1CC[C@@](C)(c2cccc(O)c2)[C@@H](C)C1)C(=O)O | 50% |  | inactive |  | inactive | inactive | inactive | IC50 ([12]; read-out: IC50): 650 nM; IC50 ([12]; read-out: pIC50 (converted)): 658 to 661 nM |
| Cc1cccc(Oc2ccc(C(=O)N[C@H](CN3CCN(c4cccc(O)c4)[C@@H](C)C3)C(C)C)cc2)c1 |  |  | Active |  |  |  |  |  |
| O=C(O)CNC(=O)C(Cc1ccccc1)CN1CCN(c2ccccc2O)CC1 (stereo not given) | inactive | inactive | inactive |  |  |  | inactive |  |
| CC(C)C[C@H](NC(=O)/C(=C/c1ccccc1)CN1CCN(c2ccc(O)cc2)CC1)C(=O)O | inactive | inactive | inactive | inactive |  |  |  |  |
| O=C(O)CNC(=O)/C(=C/c1ccccc1)CN1CCN(c2ccc(O)cc2)CC1 | inactive | inactive | inactive | inactive |  |  |  |  |
| CC(C)C[C@H](NC(=O)/C(=C/c1ccccc1)CN1CC[C@@](C)(c2cccc(O)c2)[C@@H](C)C1)C(=O)O | 50% |  | inactive |  | inactive | inactive | inactive | IC50 ([12]; read-out: IC50): 780 nM; IC50 ([12]; read-out: pIC50 (converted)): 782 to 794 nM |
| O=C(O)/C(=C/c1ccccc1)CN1CCN(c2cccc(Cl)c2Cl)CC1 | inactive | inactive |  |  | inactive | inactive |  | Activity [13]: inactive; Activity [6]: inactive; inhibition [7]: inactive; Activity [14]: Dose-dependent effect; inhibition (INH) [9]: Not Active; IC50 ([4]; read-out: IC50): 800 nM; IC50 ([4]; read-out: pIC50 (converted)): 716 to 813 nM; Activity [10]: Not Active |
| CCC(C)C(NC(=O)/C(=C/c1ccccc1)CN1CC[C@@](C)(c2cccc(O)c2)[C@@H](C)C1)C(=O)O (stereo not given in full) | 50% |  | inactive |  | inactive | inactive | inactive | IC50 ([12]; read-out: IC50): 1600 nM; IC50 ([12]; read-out: pIC50 (converted)): 1600 to 1620 nM |
| COc1ccccc1N1CCN(C/C(=C\c2ccccc2)C(=O)NCC(=O)O)CC1 | inactive | inactive | inactive | inactive |  |  |  |  |
| CC(C)[C@H](NC(=O)/C(=C/c1ccccc1)CN1CCN(c2ccc(Cl)cc2)CC1)C(=O)O | inactive | inactive |  |  | inactive | inactive |  | Activity [13]: inactive; Activity [6]: inactive; inhibition [7]: inactive; Activity [14]: Dose-dependent effect; inhibition (INH) [9]: Not Active; IC50 ([4]; read-out: IC50): 910 nM; IC50 ([4]; read-out: pIC50 (converted)): 910 to 948 nM; Activity [10]: Not Active |
| C[C@H]1CN(C[C@H](Cc2ccccc2)C(=O)NCC(=O)O)CC[C@@]1(C)c1cccc(O)c1 | 50% |  | inactive |  | inactive | inactive | inactive |  |
| COc1ccc(N2CCN(CC(Cc3ccccc3)C(=O)NCC(=O)O)CC2)cc1 (stereo not given) | inactive | inactive | inactive |  |  |  | inactive |  |
| COc1cccc(N2CCN(C/C(=C\c3ccccc3)C(=O)NCC(=O)O)CC2)c1 | inactive | inactive | inactive | inactive |  |  |  |  |
| CCCC(NC(=O)/C(=C/c1ccccc1)CN1CC[C@@](C)(c2cccc(O)c2)[C@@H](C)C1)C(=O)O (stereo not given in full) | 50% |  | inactive |  | inactive | inactive | inactive | IC50 ([12]; read-out: IC50): 2320 nM; IC50 ([12]; read-out: pIC50 (converted)): 2320 to 2340 nM |
| CC1(c2cccc(O)c2)CCN(C/C(=C\c2ccccc2)C(=O)O)CC1 | 50% |  | inactive |  | inactive | inactive | inactive | IC50 ([12]; read-out: IC50): 18 nM; IC50 ([12]; read-out: pIC50 (converted)): 18.6 to 76.6 nM |
